The results in this text go back to ChEMBL document CHEMBL1138853, “Synthesis and antituberculosis activity of a novel series of optically active 6-nitro-2,3-dihydroimidazo[2,1-b]oxazoles” (2006).

SMILES strings stand for the structures. ≈ marks a conversion by molar mass, not a printed value. Bounds are passed on as bounds.

Assay [1] concerns Mycobacterium tuberculosis. The assay is described as follows: Antituberculosis activity against Mycobacterium tuberculosis H37Rv. It is filed as functional. In short, it runs like this: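 Agar dilution on 7H11 plates with drug-susceptible and drug-resistant M. tuberculosis H37Rv strains grown in Middlebrook 7H9 broth. Frozen stocks (-80 °C) diluted to about 10⁶ CFU/mL and spotted with a multipoint inoculator onto drug-containing plates. Drugs dissolved in DMSO and serially diluted 2-fold in DMSO. Read-out: MIC.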

Assay [2] relates to Mycobacterium tuberculosis. The assay is described as follows: Reduction in log CFU of Mycobacterium tuberculosis Kurono infected in mouse lung at 50 mg/kg, po relative to control. It is filed as functional. In short, it runs like this: (§1)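 Mice weighing 20-25 g infected intravenously via tail vein with 10⁴ CFU of M. tuberculosis Kurono. Oral dosing once daily at 0.5-50 mg/kg for 10 days (n = 2), starting the day after infection. Sacrificed on day 11; lungs homogenised and dilution-plated on 7H11 agar at 37 °C for 14 days. Mean log CFU reduction calculated against untreated controls.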

In assay [3] the test system is Mycobacterium tuberculosis. The assay is described as follows: Reduction in log CFU of Mycobacterium tuberculosis Kurono infected in mouse lung at 5 mg/kg, po after 10 days. The class given is functional. The method in brief:
as §1

Assay [4] has as its system Mycobacterium tuberculosis. The assay is described as follows: Reduction in log CFU of Mycobacterium tuberculosis Kurono infected in mouse lung at 10 mg/kg, po after 10 days. The class given is functional. In short, it runs like this: as §1
Assay [5] relates to Mycobacterium tuberculosis. The assay is described as follows: Reduction in log CFU of Mycobacterium tuberculosis Kurono infected in mouse lung at 0.5 mg/kg, po after 10 days. It is filed as functional. In short, it runs like this: as §1
Assay [6] relates to Mycobacterium tuberculosis. The assay is described as follows: Decrease in Mycobacterium tuberculosis count in mouse pulmonary. It is filed as functional, organism-based. In short, it runs like this: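 ICR male mice (20-25 g) infected intravenously via tail vein with 10⁴ CFU of M. tuberculosis Kurono. Dosed orally once daily as a 5% gum arabic suspension for 28 days (n = 6), starting the day after infection. Sacrificed on day 29; lung homogenates plated on 7H11 agar at 37 °C for 14 days. Counts compared with untreated controls.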

What is called MIC is the least concentration at which growth counts as inhibited. A higher MIC goes with a need for much substance. On to `O=[N+]([O-])c1cn2c(n1)OC(COCc1ccccc1)C2` (centres undefined), for which the MIC in assay [1] was 3.13 µg/mL (≈ 11.4 µM). `O=[N+]([O-])c1cn2c(n1)OC(COC/C=C/c1ccccc1)C2` (centres undefined) showed an MIC in assay [1] of 12.5 µg/mL (≈ 41.5 µM).

In the case of `C[C@]1(COc2ccc(N3CCC(Oc4ccccc4OC(F)(F)F)CC3)cc2)Cn2cc([N+](=O)[O-])nc2O1`, the Activity in assay [2] is 3. Also, the MIC in assay [1] worked out at 0.39 µg/mL (≈ 0.73 µM).

`CO[C@H]1/C=C/O[C@@]2(C)Oc3c(C)c(O)c4c(O)c(c(/C=N/N5CCN(C)CC5)c(O)c4c3C2=O)NC(=O)/C(C)=C\C=C\[C@H](C)[C@H](O)[C@@H](C)[C@@H](O)[C@@H](C)[C@H](OC(C)=O)[C@@H]1C` [RIFAMPIN]: the Activity in assay [3] is listed as 0.5. The molecule also had an MIC in assay [1] of 0.1 µg/mL (≈ 0.122 µM).

As for `COc1ccc(OC2CCN(c3ccc(OC[C@@]4(C)Cn5cc([N+](=O)[O-])nc5O4)cc3)CC2)cc1`, the Activity in assay [2] amounted to 0.1. Moreover, in assay [1], the MIC amounted to 0.39 µg/mL (≈ 0.812 µM).

`COc1ccc(OC[C@@]2(C)Cn3cc([N+](=O)[O-])nc3O2)cc1` displayed an Activity in assay [2] of 0.72. Moreover, it took 0.05 µg/mL (≈ 0.164 µM) to inhibit growth in assay [1] (MIC). For `C[C@]1(COc2ccc(N3CCC(Oc4ccc(F)cc4)CC3)cc2)Cn2cc([N+](=O)[O-])nc2O1` the same measures were 2.2 and 0.39 µg/mL (≈ 0.832 µM).

In turn, `C[C@]1(COc2ccc(N3CCC(Oc4cccc(OC(F)(F)F)c4)CC3)cc2)Cn2cc([N+](=O)[O-])nc2O1` came in with an Activity in assay [2] of over 4.4. Also, the lowest concentration to inhibit growth in assay [1] (MIC) was 0.024 µg/mL (≈ 0.0449 µM). The molecule `C[C@]1(COc2ccc(N3CCOCC3)cc2)Cn2cc([N+](=O)[O-])nc2O1` displayed an Activity in assay [2] of 1.3. In addition, in assay [1], 0.78 µg/mL (≈ 2.16 µM) was the least that counted as inhibitory (MIC). As to `C[C@]1(COc2ccccc2)Cn2cc([N+](=O)[O-])nc2O1`, the Activity in assay [2] was 2. Also, the MIC in assay [1] worked out at 0.05 µg/mL (≈ 0.182 µM). `CC1(COc2ccccc2)Cn2cc([N+](=O)[O-])nc2O1` (centres undefined) showed a minimum inhibitory concentration (MIC) in assay [1] of 0.1 µg/mL (≈ 0.363 µM).

In assay [2], `Cc1ccc(OC[C@@]2(C)Cn3cc([N+](=O)[O-])nc3O2)cc1` returned an Activity of 2.9. The molecule further had an MIC in assay [1] of 0.012 µg/mL (≈ 0.0415 µM). In turn, `C[C@]1(COc2ccc(N3CC[S+]([O-])CC3)cc2)Cn2cc([N+](=O)[O-])nc2O1` registered an MIC in assay [1] of 6.25 µg/mL (≈ 15.9 µM).

In assay [2], `C[C@]1(COc2ccc(N3CCSCC3)cc2)Cn2cc([N+](=O)[O-])nc2O1` returned an Activity of 0. Also, in assay [1], the minimal inhibitory concentration (MIC) came to 0.78 µg/mL (≈ 2.07 µM). For `C[C@]1(COc2ccc(N3CCC(Oc4ccc(C(F)(F)F)cc4)CC3)cc2)Cn2cc([N+](=O)[O-])nc2O1` the same measures were 2.2 and 0.012 µg/mL (≈ 0.0231 µM). Turning to `C[C@]1(COc2ccc(N3CCC(Oc4ccc(OC(F)(F)F)cc4)CC3)cc2)Cn2cc([N+](=O)[O-])nc2O1` [DELAMANID], the Activity in assay [2] is over 3.8; in assay [4], over 4.4; in assay [5] it was 2.5; in assay [6] it was “Dose-dependent effect”. Besides, inhibition of growth in assay [1] (MIC) required 0.006 µg/mL (≈ 0.0112 µM). In turn, `C[C@]1(COc2ccc(N3CCC(Oc4ccccc4)CC3)cc2)Cn2cc([N+](=O)[O-])nc2O1` registered an Activity in assay [2] of 2.8. Moreover, in assay [1], the MIC is 0.39 µg/mL (≈ 0.866 µM). In assay [2], `C[C@]1(COc2ccc(C(F)(F)F)cc2)Cn2cc([N+](=O)[O-])nc2O1` registered an Activity of over 4.4. This molecule also had an MIC in assay [1] of 0.2 µg/mL (≈ 0.583 µM). For the molecule `O=[N+]([O-])c1cn2c(n1)OC(COCCc1ccccc1)C2` (centres undefined), the MIC in assay [1] worked out at 1.56 µg/mL (≈ 5.39 µM).

In the case of `C[C@]1(COc2ccc(N3CCCCC3)cc2)Cn2cc([N+](=O)[O-])nc2O1`, the Activity in assay [2] came out at 1.9. In assay [1], 0.78 µg/mL (≈ 2.18 µM) was the least that counted as inhibitory (MIC). As to `C[C@]1(COc2ccc(Cl)cc2)Cn2cc([N+](=O)[O-])nc2O1`, the Activity in assay [2] is recorded as over 3.1. Also, the MIC in assay [1] was determined as 0.024 µg/mL (≈ 0.0775 µM). As for `C[C@]1(COc2ccc(OC(F)(F)F)cc2)Cn2cc([N+](=O)[O-])nc2O1`, the Activity in assay [2] is given as over 3.6; in assay [4], 3; in assay [5], 0.4. Further, the MIC in assay [1] was 0.2 µg/mL (≈ 0.557 µM). Molecule `C[C@]1(COc2ccc(N3CCC(Oc4ccc(Cl)cc4)CC3)cc2)Cn2cc([N+](=O)[O-])nc2O1` returned an Activity in assay [2] of 2.2. The molecule also had an MIC in assay [1] of 0.05 µg/mL (≈ 0.103 µM). `C[C@@]1(COc2ccccc2)Cn2cc([N+](=O)[O-])nc2O1` had a minimum inhibitory concentration (MIC) in assay [1] of 3.13 µg/mL (≈ 11.4 µM).

As for `Cc1ccc(OC2CCN(c3ccc(OC[C@@]4(C)Cn5cc([N+](=O)[O-])nc5O4)cc3)CC2)cc1`, in assay [2], the Activity was 0.6. The minimal inhibitory concentration (MIC) in assay [1] is 0.78 µg/mL (≈ 1.68 µM).
